Results from ChEMBL document CHEMBL2086248, “Synthesis of some novel 1-(2-naphthyl)-2-(imidazol-1-yl)ethanone oxime ester derivatives and evaluation of their anticonvulsant activity” (Eur J Med Chem, 2012).
Active and inactive are the calls of the source.

Legend:
Mus musculus [1] = assay: Neurotoxicity in mouse assessed as motor impairment at 30 mg/kg, ip after 0.5 hrs by rotarod test; type: toxicity, organism-based; parameters: dose 30 mg/kg, route intraperitoneal; settings: in vivo
How it was run: (§1)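 Swiss albino mice (20-24 g) were dosed ip with a suspension in 30% aqueous PEG 400 and tested 0.5 h or 4 h later. They were placed on a knurled wooden rod 1 inch in diameter, rotating at 6 rpm. Toxicity meant failure to stay on the rod for at least 1 min in each of three trials. Scored as number toxic/number tested (4 mice at 0.5 h, 2 at 4 h).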

Mus musculus [2] = assay: Anticonvulsant activity in mouse assessed as protection against subcutaneous pentylenetetrazole-induced seizures at 30 mg/kg, ip after 0.5 hrs; type: functional, organism-based; parameters: dose 30 mg/kg
How it was run: (§2)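 Swiss albino mice (20-24 g) were dosed ip with a suspension in 30% aqueous PEG 400 and challenged 0.5 h or 4 h later. Protection meant no threshold seizure (clonic spasms lasting at least 5 s). Scored as number protected/number tested, one mouse per dose and time.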

Mus musculus [3] = assay: Anticonvulsant activity in mouse assessed as protection against maximal electroshock-induced seizures at 300 mg/kg, ip after 0.5 hrs; type: functional, organism-based; parameters: dose 300 mg/kg
How it was run: (§3)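 Swiss albino mice (20-24 g) received an ip suspension in 30% aqueous PEG 400 and were tested 0.5 h and 4 h after dosing. Shock was delivered through corneal electrodes from a constant current unit, with 0.9% saline dropped into the eyes first. Protection meant abolition of the hind limb tonic extension. Scored as number protected/number tested, one mouse per dose and time.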

Mus musculus [4] = assay: Anticonvulsant activity in mouse assessed as protection against maximal electroshock-induced seizures at 100 mg/kg, ip after 4 hrs; type: functional, organism-based; parameters: dose 100 mg/kg; how it was run: as §3
Mus musculus [5] = assay: Neurotoxicity in mouse assessed as motor impairment at 100 mg/kg, ip after 0.5 hrs by rotarod test; type: toxicity, organism-based; parameters: dose 100 mg/kg, route intraperitoneal; settings: in vivo; how it was run: as §1
Mus musculus [6] = assay: Anticonvulsant activity in mouse assessed as protection against subcutaneous pentylenetetrazole-induced seizures at 100 mg/kg, ip after 0.5 hrs; type: functional, organism-based; parameters: dose 100 mg/kg; how it was run: as §2
Mus musculus [7] = assay: Anticonvulsant activity in mouse assessed as protection against subcutaneous pentylenetetrazole-induced seizures at 30 mg/kg, ip after 4 hrs; type: functional, organism-based; parameters: dose 30 mg/kg; how it was run: as §2
Mus musculus [8] = assay: Anticonvulsant activity in mouse assessed as protection against maximal electroshock-induced seizures at 30 mg/kg, ip after 0.5 hrs; type: functional, organism-based; parameters: dose 30 mg/kg; how it was run: as §3
Mus musculus [9] = assay: Neurotoxicity in mouse assessed as motor impairment at 100 mg/kg, ip after 4 hrs by rotarod test; type: toxicity, organism-based; parameters: dose 100 mg/kg, route intraperitoneal; settings: in vivo; how it was run: as §1
Mus musculus [10] = assay: Anticonvulsant activity in mouse assessed as protection against maximal electroshock-induced seizures at 30 mg/kg, ip after 4 hrs; type: functional, organism-based; parameters: dose 30 mg/kg; how it was run: as §3
Mus musculus [11] = assay: Neurotoxicity in mouse assessed as mortality at 300 mg/kg, ip after 4 hrs by rotarod test; type: toxicity, organism-based; parameters: dose 300 mg/kg, route intraperitoneal; settings: in vivo
Mus musculus [12] = assay: Neurotoxicity in mouse assessed as motor impairment at 30 mg/kg, ip after 4 hrs by rotarod test; type: toxicity, organism-based; parameters: dose 30 mg/kg, route intraperitoneal; settings: in vivo; how it was run: as §1
Mus musculus [13] = assay: Anticonvulsant activity in mouse assessed as protection against subcutaneous pentylenetetrazole-induced seizures at 100 mg/kg, ip after 4 hrs; type: functional, organism-based; parameters: dose 100 mg/kg; how it was run: as §2
Mus musculus [14] = assay: Neurotoxicity in mouse assessed as mortality at 300 mg/kg, ip after 0.5 hrs by rotarod test; type: toxicity, organism-based; parameters: dose 300 mg/kg, route intraperitoneal; settings: in vivo
Mus musculus [15] = assay: Anticonvulsant activity in mouse assessed as protection against maximal electroshock-induced seizures at 100 mg/kg, ip after 0.5 hrs; type: functional, organism-based; parameters: dose 100 mg/kg; how it was run: as §3
Mus musculus [16] = assay: Anticonvulsant activity in mouse assessed as protection against maximal electroshock-induced seizures at 300 mg/kg, ip after 4 hrs; type: functional, organism-based; parameters: dose 300 mg/kg; how it was run: as §3
Mus musculus [17] = assay: Anticonvulsant activity in mouse assessed as protection against subcutaneous pentylenetetrazole-induced seizures at 300 mg/kg, ip after 0.5 hrs; type: functional, organism-based; parameters: dose 300 mg/kg; how it was run: as §2
Mus musculus [18] = assay: Anticonvulsant activity in mouse assessed as protection against subcutaneous pentylenetetrazole-induced seizures at 300 mg/kg, ip after 4 hrs; type: functional, organism-based; parameters: dose 300 mg/kg; how it was run: as §2
Mus musculus [19] = assay: Neurotoxicity in mouse assessed as motor impairment at 300 mg/kg, ip after 0.5 hrs by rotarod test; type: toxicity, organism-based; parameters: dose 300 mg/kg, route intraperitoneal; settings: in vivo; how it was run: as §1
Mus musculus [20] = assay: Neurotoxicity in mouse assessed as motor impairment at 300 mg/kg, ip after 4 hrs by rotarod test; type: toxicity, organism-based; parameters: dose 300 mg/kg, route intraperitoneal; settings: in vivo; how it was run: as §1

| Structure (SMILES) | Activity (Mus musculus [1]) | Activity (Mus musculus [2]) | Activity (Mus musculus [3]) | Activity (Mus musculus [4]) | Activity (Mus musculus [5]) | Activity (Mus musculus [6]) | Activity (Mus musculus [7]) | Activity (Mus musculus [8]) | Activity (Mus musculus [9]) | Activity (Mus musculus [10]) | Activity (Mus musculus [11]) | Activity (Mus musculus [12]) | Activity (Mus musculus [13]) | Activity (Mus musculus [14]) | Activity (Mus musculus [15]) | Activity (Mus musculus [16]) | Activity (Mus musculus [17]) | Activity (Mus musculus [18]) | Activity (Mus musculus [19]) | Activity (Mus musculus [20]) |
| --- | --- | --- | --- | --- | --- | --- | --- | --- | --- | --- | --- | --- | --- | --- | --- | --- | --- | --- | --- | --- |
| O=C(CCC(=O)c1ccccc1)O/N=C(\Cn1ccnc1)c1ccc2ccccc2c1 | Non-toxic | inactive | inactive | Active | Non-toxic | inactive | inactive | Active | Non-toxic | Active | Toxic | Non-toxic | inactive | Toxic | Active | inactive | inactive |  |  |  |
| O=C(O/N=C(\Cn1ccnc1)c1ccc2ccccc2c1)c1ccccc1 | Non-toxic | inactive | Active | Active | Non-toxic | inactive | inactive | inactive | Non-toxic | Active |  | Non-toxic | inactive |  | Active | Active | inactive | Active | Non-toxic | Non-toxic |
